# Experimental data as given in ChEMBL document CHEMBL3297658, “Potent fluorinated agelastatin analogues for chronic lymphocytic leukemia: design, synthesis, and pharmacokinetic studies” (J Med Chem, 2014).
# Key:
# [1] = Antitumor activity against CLL2 cells isolated from CLL patient assessed as cell viability after 48 hrs by FACS analysis; type: functional, cell-based, Homo sapiens
# Summary of the method: (§1)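 Primary CLL patient cells or JVM-2 line cultured 48 h (37 °C, 5% CO2) in RPMI + 10% FBS with graded compound. Stained 30 min at 37 °C with 40 nM DiOC6 and 10 μg/mL PI, then flow cytometry (525 nm DiOC6, 600 nm PI). Viability = % DiOC6+/PI− relative to untreated or vehicle control. EC50 and SE fitted from dose–response curves.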
# [2] = Antitumor activity against human JVM2 cells assessed as cell viability after 48 hrs by FACS analysis; type: functional, cell-based; conditions: JVM-2, 48 h; summary of the method: as §1
# HeLa = experiment: Antitumor activity against human HeLa cells assessed as cell viability by MTT assay; type: functional, cell-based
# Summary of the method: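 Adherent HeLa cells exposed to compound, then medium replaced with 0.5 mg/mL MTT in phenol-red-free RPMI and incubated overnight at 37 °C. Lysed with 15% SDS/0.015 M HCl and OD read at 570 nm once formazan dissolved. EC50 and SE derived from dose–response curves.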
# [3] = Antitumor activity against CLL1 cells isolated from CLL patient assessed as cell viability after 48 hrs by FACS analysis; type: functional, cell-based; conditions: Homo sapiens; summary of the method: as §1
# [4] = Antitumor activity against CLL3 cells isolated from CLL patient assessed as cell viability after 48 hrs by FACS analysis; type: functional, cell-based; conditions: Homo sapiens; summary of the method: as §1
# [5] = Antitumor activity against CLL6 cells isolated from CLL patient assessed as cell viability after 48 hrs by FACS analysis; type: functional, cell-based; conditions: Homo sapiens, CLL6, 48 h; summary of the method: as §1
# [6] = Cmax in BALB/c mouse plasma at 2.5 mg/kg, ip administered as single dose by LC/MS analysis; type: ADME, organism-based; parameters: dose 2.5 mg/kg, route intraperitoneal
# Summary of the method: (§2)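 Female BALB/c mice dosed at 6 weeks of age with a single intraperitoneal dose of 2.5 or 5.0 mg/kg, n = 4. Tail-vein blood taken at set times and stored at -80 °C. Samples precipitated with CH3CN, spun at 3000g for 10 min, concentrated, reconstituted in 1:1 CH3CN/H2O and quantified by LCMS. PK parameters derived from the concentration–time curves.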
# [7] = AUC in BALB/c mouse plasma at 2.5 mg/kg, iv administered as single dose by LC/MS analysis; type: ADME, organism-based; parameters: dose 2.5 mg/kg, route intravenous
# Summary of the method: (§3)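 Female BALB/c mice given a single 2.5 mg/kg dose intravenously (IP arm run in parallel). Plasma concentration–time course followed by LCMS. AUC, Cmax, Tmax and t1/2 calculated from the curves.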
# Liver microsome = experiment: Metabolic stability in human liver microsomes at 100 uM measured after 1 hr by LC/MS analysis in presence of 1 mM NADPH; type: ADME
# Summary of the method: (§4)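 Microsomes (final protein 5 mg/mL, mouse or human) in 0.1 M sodium phosphate pH 7.4 with compound at 100 μM final (DMSO <1%). Preincubated 5 min at 37 °C, started with NADPH (1 mM final), run 60 min at 37 °C with agitation. Stopped with MeOH and centrifuged; supernatant analysed by LCMS. Controls: zero time, no NADPH, heat-inactivated microsomes, and 7-ethoxycoumarin as CYP substrate.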
# [8] = Antitumor activity against CLL5 cells isolated from CLL patient assessed as cell viability after 48 hrs by FACS analysis; type: functional, cell-based; conditions: Homo sapiens; summary of the method: as §1
# [9] = Half life in BALB/c mouse plasma at 2.5 mg/kg, iv administered as single dose by LC/MS analysis; type: ADME, organism-based; parameters: dose 2.5 mg/kg, route intravenous; summary of the method: as §3
# [10] = Antitumor activity against CLL4 cells isolated from CLL patient assessed as cell viability after 48 hrs by FACS analysis; type: functional, cell-based; conditions: Homo sapiens; summary of the method: as §1
# [11] = Cmax in BALB/c mouse plasma at 5 mg/kg, ip administered as single dose by LC/MS analysis; type: ADME, organism-based; parameters: dose 5 mg/kg, route intraperitoneal; summary of the method: as §2
# [12] = Half life in BALB/c mouse plasma at 5 mg/kg, ip administered as single dose by LC/MS analysis; type: ADME, organism-based; parameters: dose 5 mg/kg, route intraperitoneal; summary of the method: as §2
# [13] = Drug recovery in human AB serum at 50 uM after 24 hrs by LC-MS method; type: ADME, cell-free; conditions: read-out: Drug recovery
# Summary of the method: (§5)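 Compound added to pooled female BALB/c mouse plasma or serum, or to human AB serum, at 50 μM final (1% DMSO) and incubated at 37 °C with gentle agitation. Aliquots taken at 0, 0.5, 1, 2, 8, 18 and 24 h, proteins precipitated with CH3CN, spun at 3000g for 10 min, supernatant analysed by LCMS. Run in triplicate.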
# [14] = AUC in BALB/c mouse plasma at 5 mg/kg, ip administered as single dose by LC/MS analysis; type: ADME, organism-based; parameters: dose 5 mg/kg, route intraperitoneal; summary of the method: as §2
# [15] = Cytotoxicity against human CLL cells; type: functional, cell-based
# Summary of the method: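 Primary patient CLL cells cultured 48 h (37 °C, 5% CO2) in RPMI with 10% FBS and test compound. Viability taken as the DiOC6+/PI− fraction relative to untreated or vehicle control. EC50 with SE from dose–response curves.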
# [16] = Tmax in BALB/c mouse plasma at 2.5 mg/kg, ip administered as single dose by LC/MS analysis; type: ADME, organism-based; parameters: dose 2.5 mg/kg, route intraperitoneal; summary of the method: as §2
# Liver [17] = experiment: Metabolic stability in mouse liver microsomes at 100 uM measured after 1 hr by LC/MS analysis in presence of 1 mM NADPH; type: ADME; summary of the method: as §4
# KB = experiment: Cytotoxicity against human KB cells; type: functional, cell-based
# Plasma = experiment: Protein binding in BALB/c mouse plasma at 50 uM after 1 to 24 hrs by LC-MS method; type: ADME, cell-free; summary of the method: as §5
# [18] = Tmax in BALB/c mouse plasma at 2.5 mg/kg, iv administered as single dose by LC/MS analysis; type: ADME, organism-based; parameters: dose 2.5 mg/kg, route intravenous; summary of the method: as §3
# Liver [19] = experiment: Metabolic stability in mouse liver microsomes containing glucuronidase; type: ADME
# Serum [20] = experiment: Protein binding in human AB serum at 50 uM after 1 to 24 hrs by LC-MS method; type: ADME; summary of the method: as §5
# [21] = Tmax in BALB/c mouse plasma at 5 mg/kg, ip administered as single dose by LC/MS analysis; type: ADME, organism-based; parameters: dose 5 mg/kg, route intraperitoneal; summary of the method: as §2
# [22] = AUC in BALB/c mouse plasma at 2.5 mg/kg, ip administered as single dose by LC/MS analysis; type: ADME, organism-based; parameters: dose 2.5 mg/kg, route intraperitoneal; summary of the method: as §2
# [23] = Cmax in BALB/c mouse plasma at 2.5 mg/kg, iv administered as single dose by LC/MS analysis; type: ADME, organism-based; parameters: dose 2.5 mg/kg, route intravenous; summary of the method: as §3
# Liver [24] = experiment: Metabolic stability in human liver S9 fraction containing glucuronidase; type: ADME, subcellular
# Serum [25] = experiment: Protein binding in BALB/c mouse serum at 50 uM after 1 to 24 hrs by LC-MS method; type: ADME; summary of the method: as §5
# [26] = Drug recovery in BALB/c mouse plasma at 50 uM after 24 hrs by LC-MS method; type: ADME, cell-free; conditions: read-out: Drug recovery; summary of the method: as §5
# Mus musculus = experiment: Half life in BALB/c mouse plasma at 2.5 mg/kg, ip administered as single dose by LC/MS analysis; type: ADME, organism-based; parameters: dose 2.5 mg/kg, route intraperitoneal; conditions: in vivo; summary of the method: as §2
# [27] = Drug recovery in BALB/c mouse serum at 50 uM after 24 hrs by LC-MS method; type: ADME, cell-free; conditions: read-out: Drug recovery; summary of the method: as §5
compound,measurement,setting,value
CN1C(=O)N[C@H]2[C@@H]3NC(=O)c4cc(C(F)(F)F)c(C(F)(F)F)n4[C@@H]3C[C@]21O,EC50,"[1]; Homo sapiens, CLL2, 48 h",19.2 µM
same,EC50,[2],41 µM
same,EC50,HeLa,153 µM
CN1C(=O)N[C@H]2[C@@H]3NC(=O)c4cc(C(F)(F)F)cn4[C@@H]3C[C@]21O,EC50,[3],45.1 µM
same,EC50,"[1]; Homo sapiens, CLL2, 48 h",4.68 µM
same,EC50,[2],22.8 µM
same,EC50,HeLa,19.6 µM
CN1C(=O)N[C@H]2[C@@H]3NC(=O)c4ccc(C(F)F)n4[C@@H]3C[C@]21O,EC50,[3],13 µM
same,EC50,"[1]; Homo sapiens, CLL2, 48 h",5.44 µM
same,EC50,[2],4.66 µM
same,EC50,HeLa,4.01 µM
CN1C(=O)N[C@H]2[C@@H]3NC(=O)c4cc(I)c(Br)n4[C@@H]3C[C@]21O,EC50,[3],211 µM
same,EC50,"[1]; Homo sapiens, CLL2, 48 h",48.2 µM
same,EC50,[2],162 µM
same,EC50,HeLa,86.7 µM
CO[C@@]12C[C@@H]3[C@H]([C@@H]1N(C)C(=O)N2C)N(C)C(=O)c1ccc(Br)n13,EC50,[3],140 µM
same,EC50,"[1]; Homo sapiens, CLL2, 48 h",47.7 µM
same,EC50,[2],55.7 µM
same,EC50,HeLa,59 µM
CN1C(=O)N[C@@]2(O)[C@@H]3NC(=O)c4ccc(Br)n4[C@@H]3C[C@@]12O,EC50,[3],84.6 µM
same,EC50,"[1]; Homo sapiens, CLL2, 48 h",10 µM
same,EC50,[2],4.07 µM
same,EC50,HeLa,7.63 µM
CN1C(=O)N[C@H]2[C@@H]3NC(=O)c4ccc(Br)n4[C@@H]3C[C@]21O (stereo in doubt; 1a) [AGELASTATIN A],EC50,[4],0.24 µM
same,EC50,[5],1.15 µM
same,Cmax,[6],1280 nM
same,AUC,[7],1.74 µM·h
same,Stability,Liver microsome,Stable
same,EC50,[8],0.29 µM
same,half-life,[9],4 min
same,EC50,[10],0.37 µM
same,Cmax,[11],2300 nM
same,half-life,[12],60 min
same,"remaining at 24 h, 50 µM",[13],65%
same,EC50,[3],0.31 µM
same,AUC,[14],4.29 µM·h
same,IC50,[15],0.06 µM
same,Tmax,[16],30 min
same,Stability,Liver [17],Stable
same,IC50,KB,0.5 µg/mL
same,PPB,Plasma,Not Active
same,Tmax,[18],2 min
same,Stability,Liver [19],Stable
same,EC50,[1]; cll2,0.16 µM
same,PB,Serum [20],Not Active
same,Tmax,[21],30 min
same,EC50,[2],0.28 µM
same,AUC,[22],2.95 µM·h
same,EC50,HeLa,0.11 µM
same,Cmax,[23],4500 nM
same,Stability,Liver [24],Stable
same,PB,Serum [25],Not Active
same,"remaining at 24 h, 50 µM",[26],65%
same,t1/2,Mus musculus,60 min
same,"remaining at 24 h, 50 µM",[27],65%
CN1C(=O)N[C@H]2[C@@H]3NC(=O)c4ccc(Br)n4[C@@H]3C[C@]21O (stereo in doubt; 3) [AGELASTATIN A],EC50,[1]; cll2,> 1 µM
O=C1N[C@H]2[C@@H]3NC(=O)c4ccc(Br)n4[C@@H]3C[C@@]2(O)N1 [AGELASTATIN D],EC50,[3],91.1 µM
same,EC50,"[1]; Homo sapiens, CLL2, 48 h",29 µM
same,EC50,[2],13.2 µM
CCOc1ccc2ccc(=O)oc2c1 [ETHOXYCOUMARIN],Stability,Liver microsome,Unstable
same,Stability,Liver [17],Unstable
Nc1nc(F)nc2c1ncn2[C@@H]1O[C@H](CO)[C@@H](O)[C@@H]1O [FLUDARABINE],EC50,[4],0.35 µM
same,EC50,[5],1.6 µM
same,EC50,[8],0.16 µM
same,EC50,[10],0.64 µM
same,EC50,[3],17.1 µM
same,EC50,"[1]; Homo sapiens, CLL2, 48 h",2.66 µM
same,EC50,[2],10.4 µM
same,EC50,HeLa,16 µM
